In brackets after ≈: the same amount, converted by molar mass.
Experiments:
[1] = test system: Klebsiella pneumoniae; assay: Antibacterial activity against ESBL positive Klebsiella pneumoniae ATCC 700603 after 24 hrs by resazurin dye based microdilution assay; assay type: functional; conditions: Klebsiella pneumoniae, 700603, 24 h
Summary of the method: (§1)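 MIC taken as the lowest concentration giving visible inhibition and/or by resazurin (1 mg/mL). Gentamicin was the control. Run in duplicate, repeated at least three times.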

[2] = test system: Klebsiella pneumoniae; assay: Antibacterial activity against carbapenemase positive Klebsiella pneumoniae BAA 1705 after 24 hrs by resazurin dye based microdilution assay; assay type: functional; conditions: BAA 1705, 24 h; summary of the method: as §1
[3] = test system: Leishmania panamensis; assay: Antileshmanial activity against EpiR/GFP fused Leishmania panamensis MHOM/CO/87/UA140 intracellular amastigotes infected in human […] cells after 72 hrs by flow cytometric method; assay type: functional, cell-based; conditions: MHOM/CO/87/UA140, 72 h
Summary of the method: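 PMA-treated U-937 cells (3 × 10^5 cells/mL) infected with stationary-phase GFP L. panamensis promastigotes (15:1), 3 h at 34 °C, then washed. After 24 h, compounds added at 50, 12.5, 3.125 and 0.78 µg/mL for 72 h at 37 °C. EC50 by Probit; triplicate, two experiments.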

[4] = test system: Candida albicans; assay: Antifungal activity against Candida albicans ATCC 10231 incubated for 48 hrs under dark condition by broth microdilution method; assay type: functional; conditions: ATCC 10231, 48 h
Summary of the method: (§2)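 CLSI M27-A3 broth microdilution in RPMI-1640, DMSO ≤1%, compounds at 250-0.98 µg/mL final. Inoculum 1-5 × 10^3 CFU/mL. Incubated 48 h at 30 °C in a moist dark chamber, read at OD405. MIC80 and MIC50 taken from % inhibition dose-response curves (mean ± SEM, triplicate). Amphotericin B was the positive control.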

[5] = test system: Cryptococcus neoformans; assay: Antifungal activity against Cryptococcus neoformans ATCC 32264 incubated for 48 hrs under dark condition by broth microdilution method; assay type: functional; conditions: ATCC 32264, 48 h; summary of the method: as §2
[6] = test system: Candida albicans; assay: Growth inhibition of Candida albicans ATCC 10231 at 250 ug/ml incubated for 48 hrs under dark condition by broth microdilution method relative to control; assay type: functional; conditions: ATCC 10231, 48 h, read-out: GI
Summary of the method: (§3)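 CLSI M27-A3 broth microdilution in RPMI-1640, DMSO ≤1%. Inoculum 1-5 × 10^3 CFU/mL. Incubated 48 h at 30 °C, dark. % inhibition = 100 − (OD405 test − sterility control)/(OD405 growth control − sterility control), with growth and sterility control wells. Triplicate.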

[7] = test system: Candida albicans; assay: Growth inhibition of Candida albicans ATCC 10231 at 125 ug/ml incubated for 48 hrs under dark condition by broth microdilution method relative to control; assay type: functional; conditions: ATCC 10231, 48 h, read-out: GI; summary of the method: as §3
[8] = test system: Candida albicans; assay: Growth inhibition of Candida albicans ATCC 10231 at 62.5 ug/ml incubated for 48 hrs under dark condition by broth microdilution method relative to control; assay type: functional; conditions: ATCC 10231, 48 h, read-out: GI; summary of the method: as §3
[9] = test system: Candida albicans; assay: Growth inhibition of Candida albicans ATCC 10231 at 31.25 ug/ml incubated for 48 hrs under dark condition by broth microdilution method relative to control; assay type: functional; conditions: ATCC 10231, 48 h, read-out: GI; summary of the method: as §3
[10] = test system: Candida albicans; assay: Growth inhibition of Candida albicans ATCC 10231 at 15.62 ug/ml incubated for 48 hrs under dark condition by broth microdilution method relative to control; assay type: functional; conditions: ATCC 10231, 48 h, read-out: GI; summary of the method: as §3
[11] = test system: Candida albicans; assay: Growth inhibition of Candida albicans ATCC 10231 at 7.8 ug/ml incubated for 48 hrs under dark condition by broth microdilution method relative to control; assay type: functional; conditions: ATCC 10231, 48 h, read-out: GI; summary of the method: as §3
[12] = test system: Candida albicans; assay: Growth inhibition of Candida albicans ATCC 10231 at 3.4 ug/ml incubated for 48 hrs under dark condition by broth microdilution method relative to control; assay type: functional; conditions: ATCC 10231, 48 h, read-out: GI
[13] = test system: Cryptococcus neoformans; assay: Growth inhibition of Cryptococcus neoformans ATCC 32264 at 250 ug/ml incubated for 48 hrs under dark condition by broth microdilution method relative to control; assay type: functional; conditions: ATCC 32264, 48 h, read-out: GI; summary of the method: as §3
[14] = test system: Cryptococcus neoformans; assay: Growth inhibition of Cryptococcus neoformans ATCC 32264 at 125 ug/ml incubated for 48 hrs under dark condition by broth microdilution method relative to control; assay type: functional; conditions: ATCC 32264, 48 h, read-out: GI; summary of the method: as §3
[15] = test system: Cryptococcus neoformans; assay: Growth inhibition of Cryptococcus neoformans ATCC 32264 at 62.5 ug/ml incubated for 48 hrs under dark condition by broth microdilution method relative to control; assay type: functional; conditions: ATCC 32264, 48 h, read-out: GI; summary of the method: as §3
[16] = test system: Cryptococcus neoformans; assay: Growth inhibition of Cryptococcus neoformans ATCC 32264 at 31.25 ug/ml incubated for 48 hrs under dark condition by broth microdilution method relative to control; assay type: functional; conditions: ATCC 32264, 48 h, read-out: GI; summary of the method: as §3
[17] = test system: Cryptococcus neoformans; assay: Growth inhibition of Cryptococcus neoformans ATCC 32264 at 15.62 ug/ml incubated for 48 hrs under dark condition by broth microdilution method relative to control; assay type: functional; conditions: ATCC 32264, 48 h, read-out: GI; summary of the method: as §3
[18] = test system: Cryptococcus neoformans; assay: Growth inhibition of Cryptococcus neoformans ATCC 32264 at 7.8 ug/ml incubated for 48 hrs under dark condition by broth microdilution method relative to control; assay type: functional; conditions: ATCC 32264, 48 h, read-out: GI; summary of the method: as §3
[19] = test system: Cryptococcus neoformans; assay: Growth inhibition of Cryptococcus neoformans ATCC 32264 at 3.4 ug/ml incubated for 48 hrs under dark condition by broth microdilution method relative to control; assay type: functional; conditions: ATCC 32264, 48 h, read-out: GI
[20] = test system: Staphylococcus aureus; assay: Antibacterial activity against methicillin-sensitive Staphylococcus aureus ATCC 25923 after 24 hrs by resazurin dye based microdilution assay; assay type: functional; conditions: ATCC 25923, 24 h; summary of the method: as §1
[21] = test system: Staphylococcus aureus; assay: Antibacterial activity against methicillin-resistant Staphylococcus aureus ATCC 43300 after 24 hrs by resazurin dye based microdilution assay; assay type: functional; conditions: ATCC 43300, 24 h
Summary of the method: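 Broth microdilution in Mueller Hinton broth, inoculum 5 × 10^5 – 8 × 10^5. Compound stocks diluted in MHB with 5% DMSO and 0.1% Tween 80. Incubation 24 h at 35-37 °C. MIC is the lowest concentration with visible growth inhibition and/or by resazurin (1 mg/mL) read-out. Gentamicin as control. Run in duplicate, replicated at least three times.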

[22] = test system: Staphylococcus aureus; assay: Antibacterial activity against vancomycin-intermediate Staphylococcus aureus after 24 hrs by resazurin dye based microdilution assay; assay type: functional; summary of the method: as §1
[23] = test system: Escherichia coli; assay: Antibacterial activity against Escherichia coli ATCC 25922 after 24 hrs by resazurin dye based microdilution assay; assay type: functional; conditions: ATCC 25922, 24 h; summary of the method: as §1
[24] = test system: Pseudomonas aeruginosa; assay: Antibacterial activity against Pseudomonas aeruginosa ATCC 27853 after 24 hrs by resazurin dye based microdilution assay; assay type: functional; conditions: ATCC 27853, 24 h; summary of the method: as §1
[25] = test system: Neisseria gonorrhoeae; assay: Antibacterial activity against beta lactamase positive Neisseria gonorrhoeae ATCC 31426 by oxidase test; assay type: functional
Summary of the method: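 Agar dilution MIC on GC agar with 1% isovitalex containing increasing compound concentrations. Plates inoculated with about 1×10^4 CFU (5 µL). MIC is the lowest concentration that inhibited growth, with growth confirmed by oxidase test. Run in duplicate, repeated at least three times.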

[26] = test system: Plasmodium falciparum; assay: Antiplasmodial activity against chloroquine-sensitive Plasmodium falciparum 3D7 assessed as reduction in parasitic LDH activity after 48 hrs by Malstat reagent based […] method; assay type: functional; conditions: 3D7, 48 h
Summary of the method: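 Unsynchronized P. falciparum 3D7 at 0.5% parasitemia and 1% hematocrit in RPMI with 3% Albumax II. Exposed to 100, 25, 6.25 and 1.56 µg/mL for 48 h at 37 °C under 90% N2/5% CO2/5% O2. After three freeze-thaw cycles, LDH measured with Malstat and NBT/PES, 1 h in the dark, read at 650 nm. IC50 by Probit; triplicate, ≥2 experiments.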

[27] = test system: U-937; assay: Cytotoxicity against human U937 cells after 72 hrs by MTT assay; assay type: cell-based; conditions: u-937, 72 h
Summary of the method: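 Exponentially growing U-937 at 1 × 10^5 cells/mL in RPMI-1640 with 10% FBS were exposed to 200, 50, 12.5 and 3.125 µg/mL for 72 h at 37 °C, 5% CO2. MTT for 3 h, stopped with isopropanol/SDS, formazan read at 570 nm, blank-corrected. LC50 by Probit from % viability against untreated cells. Triplicate, at least two independent experiments.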

[28] = test system: Trypanosoma cruzi; assay: Antitrypanosomal activity against Trypanosoma cruzi Tulahuen intracellular amastigote harboring LacZ infected in human U937 cells after 72 hrs by CPRG/Nonidet reagent based spectrophotometric method; assay type: functional, cell-based; conditions: U-937, 72 h
Summary of the method: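 U-937 cells at 2.5 × 10^5 cells/mL in RPMI-1640 with 10% serum and 0.1 µg/mL PMA were infected with β-galactosidase-transfected Tulahuen epimastigotes at 5 parasites per cell. Infected cells were exposed to 50, 12.5, 3.125 and 0.78 µg/mL for 72 h. CPRG (100 uM) and 0.1% Nonidet P-40 were added for 3 h, read at 570 nm. EC50 by Probit. Triplicate, at least two experiments; benznidazole as reference.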

SMILES | MIC [1] [µg/mL] | MIC [2] [µg/mL] | EC50 [3] [µg/mL] | MIC50 [4] [µg/mL] | MIC80 [4] [µg/mL] | MIC50 [5] [µg/mL] | MIC80 [5] [µg/mL] | inhibition of growth at 250 µg/mL [6] [%] | inhibition of growth at 125 µg/mL [7] [%] | inhibition of growth at 62.5 µg/mL [8] [%] | inhibition of growth at 31.25 µg/mL [9] [%] | inhibition of growth at 15.62 µg/mL [10] [%] | inhibition of growth at 7.8 µg/mL [11] [%] | inhibition of growth at 3.4 µg/mL [12] [%] | inhibition of growth at 250 µg/mL [13] [%] | inhibition of growth at 125 µg/mL [14] [%] | inhibition of growth at 62.5 µg/mL [15] [%] | inhibition of growth at 31.25 µg/mL [16] [%] | inhibition of growth at 15.62 µg/mL [17] [%] | inhibition of growth at 7.8 µg/mL [18] [%] | also measured
Clc1cc(Cl)cc(N2N=C(c3ccc(Br)cc3)CC2c2cccc(Nc3ccnc4cc(Cl)ccc34)c2)c1 (stereo not given) | > 1000 | > 1000 | 2.77 (≈ 4.45 µM) | ≥ 250 | ≥ 250 | ≥ 250 | ≥ 250 | 13.7 | 7.23 | 4.45 | 2.07 | 1.92 | 1.43 | 0 | 13.3 | 0 | 0 | 0 | 0 | 0 | inhibition of growth at 3.4 µg/mL [19]: 0%; MIC [20]: > 1000 µg/mL; MIC [21]: > 1000 µg/mL; MIC [22]: > 1000 µg/mL; MIC [23]: > 1000 µg/mL; MIC [24]: > 1000 µg/mL; MIC [25]: > 1000 µg/mL; EC50 [26]: 14.4 µg/mL (≈ 23.1 µM); LC50 [27]: > 200 µg/mL; EC50 [28]: 28.3 µg/mL (≈ 45.4 µM)
CC(=O)N1N=C(c2ccc(C)cc2)CC1c1cccc(Nc2ccnc3cc(Cl)ccc23)c1 (stereo not given) | > 1000 | > 1000 | 1.55 (≈ 3.41 µM) | 250 (≈ 549 µM) | ≥ 250 | 125 (≈ 275 µM) | 250 (≈ 549 µM) | 67.8 | 46.2 | 35.9 | 32.2 | 31.4 | 20.6 | 15.9 | 100 | 54.7 | 42.9 | 33.7 | 29.6 | 29.2 | inhibition of growth at 3.4 µg/mL [19]: 13.2%; MIC [20]: > 1000 µg/mL; MIC [21]: > 1000 µg/mL; MIC [22]: > 1000 µg/mL; MIC [23]: > 1000 µg/mL; MIC [24]: > 1000 µg/mL; MIC [25]: > 1000 µg/mL; EC50 [26]: 17.5 µg/mL (≈ 38.5 µM); LC50 [27]: 4.4 µg/mL (≈ 9.67 µM); EC50 [28]: 1.62 µg/mL (≈ 3.56 µM)
COc1cc(C2=NN(c3ccccc3)C(c3cccc(Nc4ccnc5cc(Cl)ccc45)c3)C2)cc(OC)c1OC (stereo not given) | > 1000 | > 1000 | 13.4 (≈ 23.7 µM) | 250 (≈ 442 µM) | ≥ 250 | 250 (≈ 442 µM) | ≥ 250 | 60.5 | 42.3 | 23.4 | 13.4 | 11.6 | 6.63 | 4.16 | 58.6 | 18.3 | 16.2 | 1.65 | 0.13 | 0 | inhibition of growth at 3.4 µg/mL [19]: 0%; MIC [20]: > 1000 µg/mL; MIC [21]: > 1000 µg/mL; MIC [22]: > 1000 µg/mL; MIC [23]: > 1000 µg/mL; MIC [24]: > 1000 µg/mL; MIC [25]: > 1000 µg/mL; EC50 [26]: 15.5 µg/mL (≈ 27.4 µM); LC50 [27]: > 200 µg/mL; EC50 [28]: 21.6 µg/mL (≈ 38.2 µM)
